The text below walks through data of ChEMBL document CHEMBL2429831, “Synthesis, antitubercular and anticancer activity of new Baylis-Hillman adduct-derived N-cinnamyl-substituted isatin derivatives” (Med Chem Res, 2013).

By MIC is commonly meant the least concentration at which growth counts as inhibited.

≈ marks a conversion by molar mass, not a printed value. Calls of active or inactive are those of the source. No cut-off for these calls is given here.

The test system of series [1] is SUP-T1. The series can be described thus: Cytotoxicity against human SupT1 cells assessed as cell viability at 0.0000001 to 1 mM after 16 hrs by MTT assay. The format is functional. The method in brief:
(§1)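 Cells seeded and incubated overnight at 37 °C in a CO2 incubator, then exposed to 1 mM, 100 μM, 100 nM and 100 pM (final) for 16 h at 37 °C, 5 % CO2. Medium removed, MTT (1 mg/mL in medium) added for 5 h, formazan dissolved in DMSO, absorbance read at 570 nm. Viability relative to 0.1 % DMSO solvent control (100 %). Triplicates, means.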
For orientation: Tetrazolium assays rely on reduction of a dye to a coloured formazan, in cell work by metabolically active cells.

In series [2] the test system is C6. The series can be described thus: Cytotoxicity against rat C6 cells assessed as cell viability at 0.0000001 to 1 mM after 16 hrs by MTT assay. The format is functional. The method, boiled down:
as §1

In series [3] the test system is COLO 205. Kind of series: Cytotoxicity against human COLO205 cells assessed as cell viability at 0.0000001 to 1 mM after 16 hrs by MTT assay. Format: functional, cell-based. The method, boiled down: as §1
The test system of series [4] is CHO. The series can be described thus: Cytotoxicity against CHO cells assessed as cell viability at 0.0000001 to 1 mM after 16 hrs by MTT assay. The format is cell-based, Cricetulus griseus. The settings on record: chinese hamster. The method, boiled down:
as §1

Series [5] concerns Mycobacterium tuberculosis. The series can be described thus: Antitubercular activity against Mycobacterium tuberculosis H37Rv ATCC 27294 assessed as growth inhibition after 28 days by agar dilution method. The format is functional. The settings on record: H37Rv ATCC 27294, 672 h. The method, boiled down:
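Agar dilution in Middlebrook 7H11 with 10 % OADC, duplicate plates; compounds dissolved in DMSO and diluted twofold to give ten serial dilutions. Inoculum grown on 7H11/OADC slants, adjusted to 1 mg/mL wet weight in 0.05 % Tween 80 saline, diluted 10−2 (~10^7 cfu/mL); 5 μL spotted. Incubated at 37 °C, read at 28 days; MIC = lowest concentration completely inhibiting growth.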

For the molecule `COC(=O)/C(=C/c1ccc(Br)cc1)CN1C(=O)C(=O)c2cc(F)ccc21`, the result in series [1], in series [2] and in series [3] was Active. Moreover, the Activity result in series [4] was “Toxic”. In addition, the MIC in series [5] was determined as 6.25 µg/mL (≈ 14.9 µM).
Regarding `COC(=O)/C(=C/c1ccc([N+](=O)[O-])cc1)CN1C(=O)C(=O)c2ccccc21`, the result in series [1], in series [2] and in series [3] was Active. In addition, in series [4], the Activity entry was “Toxic”. The MIC in series [5] came to 6.25 µg/mL (≈ 17.1 µM).
`COC(=O)/C(=C/c1ccccc1)CN1C(=O)C(=O)c2ccccc21`: the result in series [1], in series [2] and in series [3] was Active. The Activity entry in series [4] is on record as “Toxic”. The MIC in series [5] amounted to 25 µg/mL (≈ 77.8 µM).
As for `COC(=O)/C(=C/c1ccc([N+](=O)[O-])cc1)CN1C(=O)C(=O)c2cc(F)ccc21`, the result in series [1], in series [2] and in series [3] was Active. The Activity entry in series [4] is recorded as “Toxic”. The MIC in series [5] was 1.56 µg/mL (≈ 4.06 µM).
In the case of `COC(=O)/C(=C/c1ccc([N+](=O)[O-])cc1)CN1C(=O)C(=O)c2cc(Br)ccc21`, the Activity is on record as less than 20% in series [1], less than 20% in series [2] and “Non-toxic” in series [4]. In series [3], the result was Active. Besides, in series [5], the MIC is 1.56 µg/mL (≈ 3.5 µM).
As for `COC(=O)/C(=C/c1ccc(Br)cc1)CN1C(=O)C(=O)c2ccccc21`, the outcome in series [1], in series [2] and in series [3] was Active. For the same molecule, the Activity entry in series [4] is recorded as “Toxic”. Also, the MIC in series [5] was 25 µg/mL (≈ 62.5 µM).
With `CC[C@@H](CO)NCCN[C@@H](CC)CO` [ETHAMBUTOL], the MIC in series [5] is 7.64 µg/mL (≈ 37.4 µM).
For `COC(=O)/C(=C/c1ccc(Br)cc1)CN1C(=O)C(=O)c2cc(Br)ccc21`, the result in series [1], in series [2] and in series [3] was Active. The Activity result in series [4] is listed as “Toxic”. The MIC in series [5] is 12.5 µg/mL (≈ 26.1 µM).
Turning to `COC(=O)/C(=C/c1ccc(Br)cc1)CN1C(=O)C(=O)c2cc(Cl)ccc21`, the result in series [1], in series [2] and in series [3] was Active. Moreover, the Activity result in series [4] was “Toxic”. Further, the MIC in series [5] stood at 6.25 µg/mL (≈ 14.4 µM).
Turning to `CO[C@H]1/C=C/O[C@@]2(C)Oc3c(C)c(O)c4c(O)c(c(/C=N/N5CCN(C)CC5)c(O)c4c3C2=O)NC(=O)/C(C)=C\C=C\[C@H](C)[C@H](O)[C@@H](C)[C@@H](O)[C@@H](C)[C@H](OC(C)=O)[C@@H]1C` [RIFAMPIN], the MIC in series [5] turned out to be 0.1 µg/mL (≈ 0.122 µM).
Consider `NC(=O)c1cnccn1` [PYRAZINAMIDE], for which the MIC in series [5] is 50.8 µg/mL (≈ 412 µM).
Take `COC(=O)/C(=C/c1ccccc1)CN1C(=O)C(=O)c2cc(Cl)ccc21`: the result in series [1], in series [2] and in series [3] was Active. The Activity result in series [4] was “Toxic”. The MIC in series [5] is 12.5 µg/mL (≈ 35.1 µM).
`NNC(=O)c1ccncc1` [ISONIAZID]: the MIC in series [5] stood at 0.36 µg/mL (≈ 2.63 µM).
Consider `COC(=O)/C(=C/c1ccccc1)CN1C(=O)C(=O)c2cc(F)ccc21`, for which the result in series [1], in series [2] and in series [3] was Active. The Activity entry in series [4] is “Toxic”. Moreover, the MIC in series [5] is 12.5 µg/mL (≈ 36.8 µM).
With `COC(=O)/C(=C/c1ccc([N+](=O)[O-])cc1)CN1C(=O)C(=O)c2cc(Cl)ccc21`, the outcome in series [1], in series [2] and in series [3] was Active. For the same molecule, the Activity entry in series [4] is “Toxic”. Also, in series [5], the MIC stood at 1.56 µg/mL (≈ 3.89 µM).
Turning to `COC(=O)/C(=C/c1ccccc1)CN1C(=O)C(=O)c2cc(Br)ccc21`, the outcome in series [1], in series [2] and in series [3] was Active. Besides, in series [4], the Activity result is reported as “Toxic”. Besides, in series [5], the minimal inhibitory concentration (MIC) came out at 12.5 µg/mL (≈ 31.2 µM).
